Assay [1] concerns Rattus norvegicus. Briefly: Compound was evaluated for the antihypertensive activity against DBH in conscious spontaneously hypertensive rats at the 30 doses (mg/Kg ip) after 9 hr (MBP= mean arterial blood pressure). Type of assay: functional, Artery. Summed up: (§1)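 Conscious spontaneously hypertensive rats received a single intraperitoneal dose; the paper's dose levels were 10, 30 and 100 mg/kg. Mean arterial blood pressure was monitored. Values are the maximal change in mmHg and the duration of the response in h. Groups were n = 4–6, reported as mean ± SD.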

The target of assay [2] is T1, Dopamine beta-hydroxylase (Bos taurus, UniProt P15101).
T1 sequence (P15101 whole entry): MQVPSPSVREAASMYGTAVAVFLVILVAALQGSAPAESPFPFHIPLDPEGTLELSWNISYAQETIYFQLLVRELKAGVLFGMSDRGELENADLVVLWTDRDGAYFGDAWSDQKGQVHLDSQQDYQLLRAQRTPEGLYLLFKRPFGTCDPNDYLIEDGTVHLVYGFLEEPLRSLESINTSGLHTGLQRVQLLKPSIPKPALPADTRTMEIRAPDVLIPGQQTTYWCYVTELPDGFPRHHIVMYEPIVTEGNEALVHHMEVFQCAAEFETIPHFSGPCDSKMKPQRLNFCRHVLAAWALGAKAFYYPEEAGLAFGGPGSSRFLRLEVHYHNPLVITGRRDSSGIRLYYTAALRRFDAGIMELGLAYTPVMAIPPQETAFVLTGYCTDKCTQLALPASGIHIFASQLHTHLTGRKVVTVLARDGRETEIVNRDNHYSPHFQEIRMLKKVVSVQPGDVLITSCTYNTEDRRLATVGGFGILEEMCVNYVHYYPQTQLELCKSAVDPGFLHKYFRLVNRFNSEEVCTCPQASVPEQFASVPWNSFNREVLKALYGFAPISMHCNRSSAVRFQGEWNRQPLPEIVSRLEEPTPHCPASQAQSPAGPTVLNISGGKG
Briefly: Compound was determined for the kinetic constant against Dopamine beta hydroxylase purified from beef adrenals, inhibitory constant (Ki). Summed up: (§2)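 Bovine adrenal DBH, purified to homogeneity. Aliquots withdrawn at timed intervals and diluted into assay medium with 1 mM tyramine. Residual activity measured as octopamine formed, by reverse-phase HPLC with fluorescence detection. KI and kcat from Kitz–Wilson plot of t1/2 versus 1/I; kcat/KI calculated.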

Assay [3] is described as follows: The ratio of Kinetic constant K cat / Ki of Dopamine Beta-hydroxylase inhibitor. The gist of the method: as §2
For assay [4], the target named is T2, Dopamine beta-hydroxylase (Bos taurus) (UniProt P15101).
T2 sequence (whole entry): T1 sequence (P15101 whole entry)
Briefly: Compound was determined for the kinetic constant against Dopamine beta hydroxylase purified from beef adrenals, catalytic constant (kcat). Summed up: as §2

Assay [5] has as its system Rattus norvegicus. Briefly: Compound was evaluated for the antihypertensive activity against DBH in conscious spontaneously hypertensive rats at the 30 doses (mg/Kg ip) after 43h. It is filed as functional. The gist of the method: (§3)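 Conscious spontaneously hypertensive rats dosed intraperitoneally at 10, 30 or 100 mg/kg, n = 4–6 per group. Read-out is maximal change in mean arterial blood pressure (mmHg, mean ± SD), with duration of response in hours.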

The subject of assay [6] is Rattus norvegicus. The experiment in a line: Compound was evaluated for the antihypertensive activity against DBH in conscious spontaneously hypertensive rats at the 100 doses (mg/Kg ip) after 70h. It is filed as functional. The gist of the method:
as §3

For assay [7], the system named is Rattus norvegicus. The experiment in a line: Compound was evaluated for the antihypertensive activity against DBH in conscious spontaneously hypertensive rats at the 10 doses (mg/Kg ip) after 1h. It is filed as functional. The gist of the method:
as §3

The subject of assay [8] is Rattus norvegicus. Briefly: Compound was evaluated for the antihypertensive activity against DBH in conscious spontaneously hypertensive rats at the 100 doses (mg/Kg ip). (MBP= mean arterial blood pressure).
In assay [9] the test system is Rattus norvegicus. Briefly: Compound was evaluated for the antihypertensive activity against DBH in conscious spontaneously hypertensive rats at the 30 doses (mg/Kg ip) after >1h. (MBP= mean arterial blood pressure). It is filed as functional, Artery. Summed up: as §3
Assay [10] concerns Rattus norvegicus. Briefly: Compound was evaluated for the antihypertensive activity against DBH in conscious spontaneously hypertensive rats at the 30 doses (mg/Kg ip) after 6h. It is filed as functional. Summed up: as §3
Assay [11] has as its system Rattus norvegicus. Briefly: Compound was evaluated for the antihypertensive activity against DBH in conscious spontaneously hypertensive rats at the 100 doses (mg/Kg ip) after 3h. Type of assay: functional. Summed up: as §3
In assay [12] the test system is Rattus norvegicus. Briefly: Compound was evaluated for the antihypertensive activity against DBH in conscious spontaneously hypertensive rats at the 30 doses (mg/Kg ip) after 1h. It is filed as functional. The gist of the method: as §3
The subject of assay [13] is Rattus norvegicus. Briefly: Compound was evaluated for the antihypertensive activity against DBH in conscious spontaneously hypertensive rats at the 100 doses (mg/Kg ip) after 2 hr. It is filed as functional. The gist of the method: as §3
Assay [14] has as its system Rattus norvegicus. The experiment in a line: Compound was evaluated for the antihypertensive activity against DBH in conscious spontaneously hypertensive rats at the 30 doses (mg/Kg ip) after 30h. Type of assay: functional. Summed up: as §3
The test system of assay [15] is Rattus norvegicus. The experiment in a line: Compound was evaluated for the antihypertensive activity against DBH in conscious spontaneously hypertensive rats at the 100 doses (mg/Kg ip) after 79h. It is filed as functional. Summed up: as §3
Assay [16] has as its system Rattus norvegicus. Briefly: Compound was evaluated for the antihypertensive activity against DBH in conscious spontaneously hypertensive rats at the 30 doses (mg/Kg i.p.) after 3hr. Type of assay: functional. The gist of the method:
as §1

As usually defined, the Ki is a dissociation constant, usually derived from enzyme kinetics or from competition with a known ligand.

For the compound `C=C(c1cccs1)C(C)N` (stereo unspecified), the “Max MBP” value in assay [1] is -16 mmHg. Besides, the Ki in [2] stood at 360 µM. Also, the k cat/Ki in assay [3] turned out to be 2.68 M⁻¹ s⁻¹. The k cat in assay [4] amounted to 0.000967 s⁻¹.

Regarding `C=C(CN)c1cccs1`, the “Max MBP” value is -36 mmHg in assay [5], -34 mmHg in assay [6] and -19 mmHg in assay [7]. Also, the Ki in assay [2] turned out to be 35 µM. Besides, the k cat/Ki in assay [3] came out at 59 M⁻¹ s⁻¹. For the same compound, the k cat in assay [4] is 0.124 -1/min.

With `C=C(CNC)c1cccs1`, the “Max MBP” value in [8] was -16 mmHg; in assay [9] it was -23 mmHg. This compound showed a Ki in assay [2] of 2150 µM. For the same compound, the k cat/Ki in [3] came out at 0.733 M⁻¹ s⁻¹. Also, in [4], the k cat is 0.00163 s⁻¹.

As for `C=C(CN)c1ccoc1`, the “Max MBP” value in assay [10] was -20 mmHg; in assay [11], -21 mmHg. The compound also returned a Ki in assay [2] of 230 µM. The k cat/Ki in [3] was 5.57 M⁻¹ s⁻¹. Moreover, the k cat in [4] was 0.077 -1/min.

`C=C(CN)c1ccccc1` displayed a Ki in assay [2] of 13000 µM. Besides, in [3], the k cat/Ki worked out at 0.05 M⁻¹ s⁻¹. Besides, in assay [4], the k cat is 0.04 -1/min.

As to `C=C(CN)c1ccsc1`, the “Max MBP” value in assay [12] is -18 mmHg; in assay [13], -54 mmHg. The compound further displayed a Ki in [2] of 570 µM. The k cat/Ki in [3] is 4.28 M⁻¹ s⁻¹. Also, the k cat in assay [4] is 0.147 -1/min.

In the case of `C=C(CN)c1ccco1`, the “Max MBP” value in [14] is reported as -26 mmHg; in assay [15], -69 mmHg; in assay [7] it was -10 mmHg. This compound also registered a Ki in [2] of 410 µM. The k cat/Ki in [3] was 5.28 M⁻¹ s⁻¹. Further, the k cat in [4] was 0.13 -1/min.

`NCC#Cc1ccccc1`: in assay [16], the “Max MBP” value is given as -13 mmHg. In assay [2], this compound displayed a Ki of 21 µM. Besides, the k cat/Ki in [3] came to 55.5 M⁻¹ s⁻¹. The k cat in [4] is 0.07 -1/min.

Regarding `CC#Cc1ccccc1`, the affinity in [2], expressed as Ki, was 20000 µM. For the same compound, the k cat/Ki in [3] came to 0.1 M⁻¹ s⁻¹. Further, the k cat in assay [4] is 0.06 -1/min.

(Values after ChEMBL document CHEMBL1123506, “Unsaturated heterocyclic amines as potent time-dependent inhibitors of dopamine beta-hydroxylase” (J Med Chem, 1986).)
